Data from ChEMBL document CHEMBL4732162, “Design, synthesis and evaluation of novel ErbB/HDAC multitargeted inhibitors with selectivity in EGFR mutant cell lines” (Eur J Med Chem, 2021).
pIC50: −log10 of the molar value. Active and inactive are the calls of the source. The rule behind the calls is not given here.

Tests used:
NCI-H1975 [1] = assay: Induction of apoptosis in human NCI-H1975 cells assessed as increase in cleaved-caspase 8 level at 0.5 to 5 uM after 48 hrs by Western blot analysis; format: functional, cell-based; conditions: dose 0.5-5 µM
In short: (§1)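 Cells were treated with compound for 48 h and lysed on ice for 30 min in RIPA buffer with protease and phosphatase inhibitors. Lysates were cleared at 14000 g, 4 °C, and protein quantified by BCA. Samples were boiled in loading buffer, run on 10–12% SDS-PAGE and transferred to PVDF. Membranes were blocked 2 h, incubated in primary antibody overnight at 4 °C, then in secondary antibody 2 h at room temperature.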

[2] = biological target: T1, Histone deacetylase (Homo sapiens) (UniProt Q13547+O15379+Q9UBN7+Q92769+Q9UQL6+Q8WUI4+Q9BY41+Q96DB2+P56524+Q9UKV0+Q969S8); assay: Inhibition of HDAC in human NCI-H1975 cells assessed as increase in histone H3 acetylation after 48 hrs by Western blot analysis; format: cell-based; conditions: dose 0.5-5 µM; in short: as §1
SK-BR-3 = assay: Antiproliferation activity against human SK-BR-3 cells incubated for 72 hrs by MTT assay; format: functional, cell-based; conditions: SK-BR-3, 72 h
In short: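 MTT assay. About 0.5–1 × 10⁴ cells/well were pre-incubated 12 h at 37 °C in 5% CO₂, then exposed to a concentration series of compound for 72 h. Formazan was dissolved in DMSO and absorbance read at 490 nm. Three wells per condition, three independent experiments. IC50 is the mean ± SD from the dose-response curves.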

NCI-H1975 [3] = assay: Induction of apoptosis in human NCI-H1975 cells assessed as increase in cleaved-caspase 3 level at 0.5 to 5 uM after 48 hrs by Western blot analysis; format: functional, cell-based; conditions: dose 0.5-5 µM; in short: as §1
NCI-H1975 [4] = assay: Down regulation of EGFR protein expression in human NCI-H1975 cells at 0.5 to 5 uM after 48 hrs by Western blot analysis; format: functional, cell-based; conditions: dose 0.5-5 µM; in short: as §1
Histone deacetylase 1 = Histone deacetylase 1 (Homo sapiens, UniProt Q13547); assay: Inhibition of HDAC1 (unknown origin)
Chain of Histone deacetylase 1 (Q13547 whole entry): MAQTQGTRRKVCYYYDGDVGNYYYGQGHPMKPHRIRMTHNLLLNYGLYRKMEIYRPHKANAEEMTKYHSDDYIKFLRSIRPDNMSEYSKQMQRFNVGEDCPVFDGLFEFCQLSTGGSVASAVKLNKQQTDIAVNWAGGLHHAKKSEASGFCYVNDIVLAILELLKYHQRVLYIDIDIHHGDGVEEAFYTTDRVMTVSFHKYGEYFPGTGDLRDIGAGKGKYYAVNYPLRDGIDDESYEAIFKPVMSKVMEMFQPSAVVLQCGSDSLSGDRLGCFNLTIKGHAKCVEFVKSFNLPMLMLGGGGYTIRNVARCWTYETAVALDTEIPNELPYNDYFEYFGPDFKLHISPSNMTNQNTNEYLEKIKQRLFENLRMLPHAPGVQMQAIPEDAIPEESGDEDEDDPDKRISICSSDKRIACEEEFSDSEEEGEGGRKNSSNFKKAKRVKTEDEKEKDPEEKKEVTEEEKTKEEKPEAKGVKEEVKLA

A-431 = assay: Antiproliferative activity against human A431 cells incubated for 72 hrs by MTT assay; format: functional, cell-based; conditions: A-431, 72 h
[5] = biological target: Receptor tyrosine-protein kinase erbB-2 (Homo sapiens, UniProt P04626); assay: Inhibition of HER2 (unknown origin) by mobility shift assay
Chain of Receptor tyrosine-protein kinase erbB-2 (P04626 whole entry): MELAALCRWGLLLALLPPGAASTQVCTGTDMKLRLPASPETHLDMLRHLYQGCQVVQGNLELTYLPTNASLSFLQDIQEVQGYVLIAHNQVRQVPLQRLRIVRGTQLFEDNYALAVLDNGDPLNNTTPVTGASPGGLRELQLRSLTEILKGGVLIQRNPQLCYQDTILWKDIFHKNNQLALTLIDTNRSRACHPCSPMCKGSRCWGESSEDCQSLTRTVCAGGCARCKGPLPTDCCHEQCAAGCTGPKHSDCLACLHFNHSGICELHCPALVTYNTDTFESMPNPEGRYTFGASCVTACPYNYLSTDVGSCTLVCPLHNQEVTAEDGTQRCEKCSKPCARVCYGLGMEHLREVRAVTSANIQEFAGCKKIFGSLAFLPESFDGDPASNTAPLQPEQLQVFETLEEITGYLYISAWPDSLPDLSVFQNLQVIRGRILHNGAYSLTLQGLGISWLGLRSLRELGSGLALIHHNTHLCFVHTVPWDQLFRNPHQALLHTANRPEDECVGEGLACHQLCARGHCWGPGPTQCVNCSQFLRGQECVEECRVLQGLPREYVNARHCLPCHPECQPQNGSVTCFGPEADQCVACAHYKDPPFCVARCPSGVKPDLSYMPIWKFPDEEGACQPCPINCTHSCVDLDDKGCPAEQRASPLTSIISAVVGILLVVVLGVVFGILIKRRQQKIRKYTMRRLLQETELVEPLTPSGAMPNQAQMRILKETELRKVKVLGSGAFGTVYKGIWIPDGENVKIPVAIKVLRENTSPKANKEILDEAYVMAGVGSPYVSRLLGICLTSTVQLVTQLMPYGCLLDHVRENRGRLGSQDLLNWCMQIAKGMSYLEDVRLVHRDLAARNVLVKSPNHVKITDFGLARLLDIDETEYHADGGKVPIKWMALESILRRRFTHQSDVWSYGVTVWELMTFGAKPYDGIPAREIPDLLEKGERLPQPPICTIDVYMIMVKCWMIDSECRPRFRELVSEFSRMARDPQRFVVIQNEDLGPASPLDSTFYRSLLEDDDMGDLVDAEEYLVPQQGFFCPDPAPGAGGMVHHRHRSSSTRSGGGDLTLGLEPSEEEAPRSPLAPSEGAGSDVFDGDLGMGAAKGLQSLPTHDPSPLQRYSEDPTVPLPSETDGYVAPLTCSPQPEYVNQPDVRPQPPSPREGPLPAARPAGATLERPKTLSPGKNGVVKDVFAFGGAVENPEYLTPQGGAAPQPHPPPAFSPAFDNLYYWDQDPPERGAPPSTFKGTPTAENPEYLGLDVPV
In short: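 In vitro kinase activity was measured by mobility shift assay, run by a contract provider.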

NCI-H1975 [6] = assay: Induction of apoptosis in human NCI-H1975 cells assessed as viable cells at 0.5 uM incubated for 48 hrs by propidium iodide and annexin-V FITC staining based flow cytometry (Rvb =88.95% ); format: functional; conditions: read-out: Activity
NCI-H1975 [7] = assay: Induction of apoptosis in human NCI-H1975 cells assessed as late apoptotic cells at 5 uM incubated for 48 hrs by propidium iodide and annexin-V FITC staining based flow cytometry (Rvb =4.20 %); format: functional
NCI-H1975 [8] = assay: Induction of apoptosis in human NCI-H1975 cells assessed as necrotic cells at 5 uM incubated for 48 hrs by propidium iodide and annexin-V FITC staining based flow cytometry (Rvb =0.18% ); format: functional
NCI-H1975 [9] = assay: Induction of apoptosis in human NCI-H1975 cells assessed as increase in cleaved-caspase 7 level at 0.5 to 5 uM after 48 hrs by Western blot analysis; format: functional, cell-based; conditions: dose 0.5-5 µM; in short: as §1
FHC = assay: Cytotoxicity against human FHC cells assessed as reduction of cell viability incubated for 72 hrs by MTT assay; format: ADME, cell-based
NCI-H838 = assay: Antiproliferation activity against human NCI-H838 cells incubated for 72 hrs by MTT assay; format: functional, cell-based; conditions: NCI-H838, 72 h
NCI-H1975 [10] = assay: Induction of apoptosis in human NCI-H1975 cells assessed as necrotic cells at 2.5 uM incubated for 48 hrs by propidium iodide and annexin-V FITC staining based flow cytometry (Rvb =0.18% ); format: functional
NCI-H1975 [11] = assay: Induction of apoptosis in human NCI-H1975 cells assessed as early apoptotic cells at 2.5 uM incubated for 48 hrs by propidium iodide and annexin-V FITC staining based flow cytometry (reference value: 6.67 %); format: functional
NCI-H1975 [12] = assay: Antiinvasive activity against human NCI-H1975 cells measured after 72 hrs by crystal violet dye-based transwell assay; format: functional, cell-based; conditions: dose 0.5-5 µM
In short: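 NCI-H1975 cells, 1 × 10⁴/well, seeded in serum-free medium in the upper chamber of a transwell insert. The lower chamber held 10% FBS medium with compound at the indicated dilutions, for 72 h. Non-invading cells were swabbed off. Cells on the membrane underside were fixed in 10% buffered formalin for 1 h, stained with crystal violet for 1 h, and imaged in three random fields.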

A549 = assay: Antiproliferative activity against human A549 cells incubated for 72 hrs by MTT assay; format: functional, cell-based; conditions: A549, 72 h
[13] = biological target: T1, Histone deacetylase (Homo sapiens); assay: Inhibition of HDAC in human A431 cells assessed as increase in histone H3 acetylation at 0.5 to 5 uM after 48 hrs by Western blot analysis; format: cell-based; conditions: A-431, dose 0.5-5 µM; in short: as §1
[14] = biological target: T2, Epidermal growth factor receptor (Homo sapiens, UniProt P00533); assay: Inhibition of EGFR in human NCI-H1975 cells assessed as reduction in EGFR phosphorylation at Tyr-1068 residues after 48 hrs by Western blot analysis; format: cell-based; conditions: dose 0.5-5 µM; in short: as §1
T2 sequence (P00533 whole entry): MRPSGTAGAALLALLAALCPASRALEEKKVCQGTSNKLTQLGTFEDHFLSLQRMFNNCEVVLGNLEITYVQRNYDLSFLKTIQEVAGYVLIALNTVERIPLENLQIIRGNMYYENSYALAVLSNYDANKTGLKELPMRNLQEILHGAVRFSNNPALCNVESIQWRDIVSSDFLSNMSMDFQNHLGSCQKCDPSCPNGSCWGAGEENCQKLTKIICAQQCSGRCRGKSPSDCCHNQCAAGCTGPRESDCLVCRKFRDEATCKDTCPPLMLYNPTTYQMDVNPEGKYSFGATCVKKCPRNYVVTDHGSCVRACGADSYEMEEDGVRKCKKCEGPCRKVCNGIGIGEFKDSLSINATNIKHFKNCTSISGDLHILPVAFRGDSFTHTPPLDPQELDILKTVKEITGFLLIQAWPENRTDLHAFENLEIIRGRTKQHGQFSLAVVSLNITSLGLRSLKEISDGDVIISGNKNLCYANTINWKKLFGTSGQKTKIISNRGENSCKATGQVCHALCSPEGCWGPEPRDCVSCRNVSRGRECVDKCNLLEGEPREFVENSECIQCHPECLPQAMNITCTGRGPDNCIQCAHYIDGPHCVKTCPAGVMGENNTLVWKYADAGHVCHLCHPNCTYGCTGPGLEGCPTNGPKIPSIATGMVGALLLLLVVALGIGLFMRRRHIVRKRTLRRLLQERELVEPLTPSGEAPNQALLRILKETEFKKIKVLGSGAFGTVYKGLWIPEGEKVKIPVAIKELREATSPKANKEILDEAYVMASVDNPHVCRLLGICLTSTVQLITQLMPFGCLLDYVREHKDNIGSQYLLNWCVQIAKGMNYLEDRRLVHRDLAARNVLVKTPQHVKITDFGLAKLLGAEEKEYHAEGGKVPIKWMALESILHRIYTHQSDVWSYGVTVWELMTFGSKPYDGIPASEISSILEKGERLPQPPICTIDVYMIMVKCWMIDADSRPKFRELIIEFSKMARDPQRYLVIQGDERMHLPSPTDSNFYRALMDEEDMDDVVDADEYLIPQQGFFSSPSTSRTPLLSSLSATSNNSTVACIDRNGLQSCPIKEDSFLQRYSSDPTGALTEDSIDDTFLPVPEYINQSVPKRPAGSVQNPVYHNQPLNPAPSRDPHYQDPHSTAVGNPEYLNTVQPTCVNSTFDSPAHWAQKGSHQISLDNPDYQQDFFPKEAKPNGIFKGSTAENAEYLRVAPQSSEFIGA

NCI-H1975 [15] = assay: Induction of apoptosis in human NCI-H1975 cells assessed as necrotic cells at 0.5 uM incubated for 48 hrs by propidium iodide and annexin-V FITC staining based flow cytometry (Rvb =0.18% ); format: functional
[16] = biological target: T1, Histone deacetylase (Homo sapiens); assay: Inhibition of HDAC in human NCI-H1975 cells assessed as increase in histone H3 acetylation at 2.5 uM after 1 to 12 hrs by Western blot analysis; format: cell-based; conditions: time lower 1.0 hrs, time upper […]
L02 = assay: cytotoxicity against human HL-7702 cells assessed as reduction of cell viability incubated for 72 hrs by MTT assay; format: ADME, cell-based; conditions: L02, 72 h
[17] = Antiproliferative activity against human NCI-H820 cells incubated for 72 hrs by MTT assay; format: functional, cell-based; conditions: NCI-H820, 72 h
[18] = biological target: Epidermal growth factor receptor (Homo sapiens, UniProt P00533, L858R/T790M); assay: Inhibition of EGFR L858R/T790M (unknown origin) by mobility shift assay
Chain of Epidermal growth factor receptor (Homo sapiens, UniProt P00533, L858R/T790M) (P00533 25-1210 T790M/L858R limits assumed): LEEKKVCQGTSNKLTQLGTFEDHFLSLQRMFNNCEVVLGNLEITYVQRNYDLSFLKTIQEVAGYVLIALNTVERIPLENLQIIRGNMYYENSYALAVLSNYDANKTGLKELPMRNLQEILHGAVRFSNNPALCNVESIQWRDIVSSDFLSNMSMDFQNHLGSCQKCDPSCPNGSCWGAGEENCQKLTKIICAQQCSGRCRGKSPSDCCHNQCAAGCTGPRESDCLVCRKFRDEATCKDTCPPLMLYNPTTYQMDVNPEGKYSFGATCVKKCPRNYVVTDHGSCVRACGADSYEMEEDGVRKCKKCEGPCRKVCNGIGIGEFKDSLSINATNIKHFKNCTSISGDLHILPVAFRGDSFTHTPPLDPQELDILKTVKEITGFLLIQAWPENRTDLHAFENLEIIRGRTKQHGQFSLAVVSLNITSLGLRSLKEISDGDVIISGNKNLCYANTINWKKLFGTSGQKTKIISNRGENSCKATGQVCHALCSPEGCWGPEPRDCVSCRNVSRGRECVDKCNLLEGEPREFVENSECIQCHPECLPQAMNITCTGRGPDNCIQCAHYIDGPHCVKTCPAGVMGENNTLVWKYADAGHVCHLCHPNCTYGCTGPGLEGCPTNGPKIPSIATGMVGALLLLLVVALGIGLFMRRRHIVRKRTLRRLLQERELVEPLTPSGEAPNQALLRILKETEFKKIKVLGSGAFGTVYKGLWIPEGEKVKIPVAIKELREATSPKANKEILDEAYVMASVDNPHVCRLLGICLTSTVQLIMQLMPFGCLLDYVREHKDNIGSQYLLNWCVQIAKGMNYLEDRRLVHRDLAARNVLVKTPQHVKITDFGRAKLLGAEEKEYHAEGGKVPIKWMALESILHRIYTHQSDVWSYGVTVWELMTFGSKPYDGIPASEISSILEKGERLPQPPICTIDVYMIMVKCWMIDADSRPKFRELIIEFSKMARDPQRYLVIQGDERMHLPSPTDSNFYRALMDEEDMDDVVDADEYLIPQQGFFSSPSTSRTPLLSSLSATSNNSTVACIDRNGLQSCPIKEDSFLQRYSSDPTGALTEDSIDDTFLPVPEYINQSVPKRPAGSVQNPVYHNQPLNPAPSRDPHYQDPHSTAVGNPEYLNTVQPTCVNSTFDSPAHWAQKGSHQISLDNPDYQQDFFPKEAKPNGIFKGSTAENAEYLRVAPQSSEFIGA

[19] = biological target: T2, Epidermal growth factor receptor; assay: Inhibition of EGFR in human NCI-H1975 cells assessed as reduction in EGFR phosphorylation at Tyr-1173 residues after 48 hrs by Western blot analysis; format: cell-based; conditions: dose 0.5-5 µM; in short: as §1
NCI-H1975 [20] = assay: Induction of apoptosis in human NCI-H1975 cells assessed as increase in cleaved-PARP level at 0.5 to 5 uM after 48 hrs by Western blot analysis; format: functional, cell-based; conditions: dose 0.5-5 µM; in short: as §1
[21] = biological target: T2, Epidermal growth factor receptor; assay: Inhibition of EGFR in human A431 cells assessed as reduction in EGFR phosphorylation at Tyr-1173 residues at 0.5 to 5 uM after 48 hrs by Western blot analysis; format: cell-based; conditions: A-431, dose 0.5-5 µM; in short: as §1
NCI-H1975 [22] = assay: Induction of apoptosis in human NCI-H1975 cells assessed as early apoptotic cells at 0.5 uM incubated for 48 hrs by propidium iodide and annexin-V FITC staining based flow cytometry (reference value: 6.67 %); format: functional
[23] = biological target: T2, Epidermal growth factor receptor; assay: Inhibition of EGFR in human A431 cells assessed as reduction in EGFR phosphorylation at Tyr-1068 residues at 0.5 to 5 uM after 48 hrs by Western blot analysis; format: cell-based; conditions: A-431, dose 0.5-5 µM; in short: as §1

**Q.** For `C=CC(=O)Nc1cc2c(Nc3ccc(F)c(Cl)c3)ncnc2cc1OCc1cn(CCCC(=O)NO)nn1`, which Activity (NCI-H1975 [1]) is on record?
**A.** Active

**Q.** And the inhibition [2]?
**A.** Dose-dependent effect

**Q.** And the pIC50 (SK-BR-3)?
**A.** 4.51

**Q.** And the Activity (NCI-H1975 [3])?
**A.** Active

**Q.** And the Activity (NCI-H1975 [4])?
**A.** Active

**Q.** And the pIC50 (Histone deacetylase 1)?
**A.** 7.12

**Q.** What about the pIC50 (A-431) of the same compound?
**A.** 4.69

**Q.** And the pIC50 [5]?
**A.** 8.24

**Q.** What about the viability at 0.5 µM (NCI-H1975 [6]) of the same compound?
**A.** 62.6%

**Q.** And the Activity (NCI-H1975 [7])?
**A.** 18.07%

**Q.** And the Activity (NCI-H1975 [8])?
**A.** 0.57%

**Q.** And the Activity (NCI-H1975 [9])?
**A.** Active

**Q.** What about the pIC50 (FHC) of the same compound?
**A.** < 4.60

**Q.** What about the pIC50 (NCI-H838) of the same compound?
**A.** < 4.30

**Q.** And the Activity (NCI-H1975 [10])?
**A.** 0.36%

**Q.** And the Activity (NCI-H1975 [11])?
**A.** 31.38%

**Q.** And the Activity (NCI-H1975 [12])?
**A.** Dose-dependent effect

**Q.** And the pIC50 (A549)?
**A.** < 4.30

**Q.** What about the inhibition [13] of the same compound?
**A.** Active

**Q.** And the inhibition [14]?
**A.** Dose-dependent effect

**Q.** And the Activity (NCI-H1975 [15])?
**A.** 0.08%

**Q.** And the inhibition [16]?
**A.** Active

**Q.** What about the pIC50 (L02) of the same compound?
**A.** < 4.60

**Q.** What about the pIC50 [17] of the same compound?
**A.** 5.76

**Q.** And the pIC50 [18]?
**A.** 8.82

**Q.** What about the inhibition [19] of the same compound?
**A.** Dose-dependent effect

**Q.** What about the Activity (NCI-H1975 [20]) of the same compound?
**A.** Active

**Q.** What about the inhibition [21] of the same compound?
**A.** Active

**Q.** What about the Activity (NCI-H1975 [22]) of the same compound?
**A.** 24.28%

**Q.** What about the inhibition [23] of the same compound?
**A.** Active
